From ChEMBL document CHEMBL1152833, “Synthesis of some novel N4-(naphtha[1,2-d]thiazol-2-yl)semicarbazides as potential anticonvulsants” (Eur J Med Chem, 2009) come the findings set out here.

Active and inactive are the calls of the source.

For series [1], the system named is Mus musculus. Kind of series: Neurotoxicity in Swiss albino mouse at 300 mg/kg, ip after 4 hrs by rotarod test. The arrangement: dose 300 mg/kg, route intraperitoneal. As to conditions: in vivo. The class given is toxicity, organism-based. An outline of the steps:
(§1)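 Rotarod test in male Swiss albino mice (18–25 g) after i.p. dosing at 30, 100 and 300 mg/kg, read at 0.5 and 4 h. Mice falling within 30 s in a pre-check were excluded. Neurotoxicity was scored as the minimum dose at which half or more of the mice fell off the rod.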
For orientation: In the rotarod test animals must keep their balance on a rotating rod.

In series [2] the test system is Mus musculus. Kind of series: Anticonvulsant activity in ip dosed Swiss albino mouse assessed as minimum drug concentration required for inhibition of maximal electroshock-induced seizure in half or more of mouse after 0.5 hrs by MES test. It is filed as functional. The procedure, abridged: (§2)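 Male Swiss albino mice (18–25 g) received compound i.p. at 30, 100 and 300 mg/kg. MES seizures were induced after 0.5 and 4 h, with a drop of 0.9% saline placed in the eye before the electrodes went on. Protection meant abolition of the hind-limb tonic extensor component. The tabulated value is the minimum dose protecting half or more of the mice.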

Series [3] relates to Mus musculus. Kind of series: Anticonvulsant activity against maximal electroshock-induced seizures in Swiss albino mouse at 300 mg/kg, ip after 4 hrs by MES test. It is filed as functional, organism-based. On the set-up: dose 300 mg/kg. The procedure, abridged:
as §2
On the technique in general: In the maximal electroshock model the usual endpoint is tonic extension of the hind limbs.

The test system of series [4] is Mus musculus. Kind of series: Anticonvulsant activity against pentylenetetrazole-induced seizures in Swiss albino mouse at 300 mg/kg, ip after 0.5 hrs by scPTZ test. It is filed as functional, organism-based. The arrangement: dose 300 mg/kg. An outline of the steps:
(§3)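 Male Swiss albino mice (18–25 g) were dosed i.p. at 30, 100 and 300 mg/kg, examined at 0.5 and 4 h. PTZ 85 mg/kg (CD97) was given and the animals were […]. Protection meant absence of any threshold convulsion, i.e. clonic spasm lasting at least 5 s. The value is the minimum dose active in half or more of the mice.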

Series [5] concerns Mus musculus. Briefly: Toxicity to Swiss albino mouse assessed as mortality following tonic extension at 300 mg/kg, ip after 4 hrs. The class given is organism-based. On the set-up: dose 300 mg/kg, route intraperitoneal. As to conditions: in vivo.
For series [6], the system named is Mus musculus. Kind of series: Neurotoxicity in ip dosed Swiss albino mouse assessed as minimum drug concentration required for falling off the rotarod by half or more of mouse after 0.5 hrs by rotarod test. It is filed as toxicity, organism-based. As to conditions: in vivo. The procedure, abridged:
as §1

Series [7] has as its system Mus musculus. Briefly: Anticonvulsant activity in ip dosed Swiss albino mouse assessed as minimum drug concentration required for inhibition of maximal electroshock-induced seizure in half or more of mouse after 4 hrs by MES test. It is filed as functional. The procedure, abridged: as §2
Series [8] relates to Mus musculus. Briefly: Anticonvulsant activity in ip dosed Swiss albino mouse assessed as minimum drug concentration required for inhibition of pentylenetetrazole-induced seizures in half or more of mouse after 0.5 hrs by scPTZ test. It is filed as functional. An outline of the steps:
as §3

For series [9], the system named is Mus musculus. Briefly: Neurotoxicity in ip dosed Swiss albino mouse assessed as minimum drug concentration required for falling off the rotarod by half or more of mouse after 4 hrs by rotarod test. The class given is toxicity, organism-based. As to conditions: in vivo. An outline of the steps:
as §1

The subject of series [10] is Rattus norvegicus. Kind of series: Anticonvulsant activity against pentylenetetrazole-induced seizures in Wistar albino rat at 50 mg/kg, po after 0.25 hrs by scPTZ test. On the set-up: dose 50 mg/kg. It is filed as functional, organism-based. An outline of the steps:
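Male Wistar rats (100-125 g), compound given orally at 50 mg/kg, then challenged with scPTZ at 70 mg/kg. Absence of such a convulsion counted as protection. Groups of four rats were scored at 0.25, 0.5, 1 and 2 h as number protected out of four.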

Series [11] relates to Mus musculus. Kind of series: Anticonvulsant activity against maximal electroshock-induced seizures in Swiss albino mouse at 300 mg/kg, ip after 0.5 hrs by MES test. It is filed as functional, organism-based. On the set-up: dose 300 mg/kg. An outline of the steps: as §2
The test system of series [12] is Mus musculus. Briefly: Anticonvulsant activity against pentylenetetrazole-induced seizures in Swiss albino mouse at 300 mg/kg, ip after 4 hrs by scPTZ test. It is filed as functional, organism-based. The arrangement: dose 300 mg/kg. An outline of the steps: as §3
In series [13] the test system is Mus musculus. Briefly: Neurotoxicity in Swiss albino mouse at 300 mg/kg, ip after 0.5 hrs by rotarod test. It is filed as toxicity, organism-based. On the set-up: dose 300 mg/kg, route intraperitoneal. As to conditions: in vivo. The procedure, abridged:
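Male Swiss albino mice (18-25 g) received the compound i.p. at 30, 100 or 300 mg/kg and were tested on the rotarod 0.5 and 4 h later. Mice were pre-checked, and any that fell off within 30 s were excluded. Neurotoxicity was scored as falling off the rod. The value is the minimum dose affecting half or more of the mice.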

For series [14], the system named is Mus musculus. Briefly: Anticonvulsant activity in ip dosed Swiss albino mouse assessed as minimum drug concentration required for inhibition of pentylenetetrazole-induced seizures in half or more of mouse after 4 hrs by scPTZ test. The class given is functional. An outline of the steps: as §3
In series [15] the test system is Mus musculus. Briefly: Toxicity to Swiss albino mouse assessed as occurrence of myoclonic jerks at 300 mg/kg, ip after 0.5 hrs. It is filed as organism-based. The arrangement: dose 300 mg/kg, route intraperitoneal. As to conditions: in vivo.
The test system of series [16] is Mus musculus. Briefly: Antioxidant activity against PTZ-induced decrease in superoxide dismutase activity in Swiss albino mouse brain assessed as enzyme units per mg of protein causing 50% inhibition in NBT reduction rate at 100 mg/kg, ip administered 30 mins before PTZ challenge measured after 4 hrs. The class given is functional. As to conditions: route intraperitoneal. The procedure, abridged:
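Same mouse dosing: 100 mg/kg i.p. 30 min before PTZ 85 mg/kg, brains taken at 4 h. Total SOD was measured in the ethanol phase of an ethanol/chloroform (5:3) extract, as inhibition of NBT reduction by xanthine–xanthine oxidase. One unit gives 50% inhibition; activity is expressed per mg protein (Lowry). n=6, mean ± SEM.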

Series [17] relates to Rattus norvegicus. Briefly: Anticonvulsant activity against pentylenetetrazole-induced seizures in Wistar albino rat at 50 mg/kg, po after 2 hrs by scPTZ test. The class given is functional, organism-based. On the set-up: dose 50 mg/kg. An outline of the steps: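 Male Wistar rats (100–125 g) were given compound orally at 50 mg/kg. They were challenged with scPTZ at 70 mg/kg at 0.25, 0.5, 1.0 and 2.0 h, and seizures were watched for. Protection meant absence of clonic spasm lasting at least 5 s. The score is the number of rats protected out of four.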

Series [18] relates to Mus musculus. Kind of series: Antioxidant activity against PTZ-induced lipid peroxidation in Swiss albino mouse brain assessed as malondialdehyde content per mg of protein at 100 mg/kg, ip preincubated for 30 mins before PTZ challenge measured after 4 hrs by TBARS assay. It is filed as functional. As to conditions: route intraperitoneal. The procedure, abridged: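 Mice were dosed 100 mg/kg i.p. 30 min before PTZ 85 mg/kg, and brains were homogenized after 4 h. For TBARS, homogenate supernatant was heated with SDS, acetic acid and 0.8% thiobarbituric acid at 95 °C for 1 h. The product was extracted into n-butanol/pyridine and read at 532 nm. Results are pmol MDA/mg protein, n=6, mean ± SEM.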

For `COc1ccc(OC)c(/C=N/NC(=O)Nc2nc3c(ccc4ccccc43)s2)c1`, the Activity result with Mus musculus [1] is “Non-toxic”; in the series with Mus musculus [2], 300 mg/kg; with Mus musculus [5], “Toxic”; in the series on Mus musculus [6], 300 mg/kg. Also, the result in the series on Mus musculus [3] and with Mus musculus [4] was inactive.

With `O=C(N/N=C/c1ccc(Cl)cc1)Nc1nc2c(ccc3ccccc32)s1`, the Activity with Mus musculus [2] was 100 mg/kg; in the series on Mus musculus [7], 100 mg/kg; with Mus musculus [8], 300 mg/kg; with Mus musculus [5], “Toxic”; with Mus musculus [6], 100 mg/kg; in the series on Mus musculus [9], 300 mg/kg.

For `CCC1(C)CC(=O)NC1=O` (centres undefined) [ETHOSUXIMIDE], the Activity entry in the series with Mus musculus [1] was “Non-toxic”; with Mus musculus [8] it was 300 mg/kg; in the series with Mus musculus [13] it was “Non-toxic”. Also, the outcome with Rattus norvegicus [10], with Mus musculus [11], in the series with Mus musculus [3] and in the series on Mus musculus [12] was inactive.

For the compound `C/C(=N\NC(=O)Nc1nc2c(ccc3ccccc32)s1)c1ccc(C)cc1`, the Activity is 300 mg/kg in the series with Mus musculus [2]; 300 mg/kg with Mus musculus [14]; “Toxic” with Mus musculus [15]; 300 mg/kg with Mus musculus [9]; “Non-toxic” in the series with Mus musculus [13]. In addition, the result in the series with Mus musculus [3] was inactive.

`O=C(N/N=C/c1ccc([N+](=O)[O-])cc1)Nc1nc2c(ccc3ccccc32)s1`: the Activity amounted to 58 with Mus musculus [16]; 300 mg/kg in the series on Mus musculus [2]; 300 mg/kg in the series with Mus musculus [7]; 100 mg/kg in the series on Mus musculus [8]; 300 mg/kg in the series on Mus musculus [14]; 300 mg/kg in the series with Mus musculus [6]. The Activity in the series with Mus musculus [9] is 300 mg/kg; in the series on Mus musculus [18] it was 309 pmol. Also, the outcome in the series on Rattus norvegicus [17] was inactive.
